Source: ChEMBL document CHEMBL3588809, “Antioxidant and Anti-Inflammatory Phenolic Glycosides from Clematis tashiroi” (J Nat Prod, 2015)
Each block holds one molecule with its values, some of them ahead of it. Activity calls are given as the source filed them. The rule behind the calls is not given here.

What was measured:
[1] = Antioxidant activity assessed as DPPH free radical scavenging activity at 100 ug/ml incubated for 30 mins by ELISA method; assay type: physicochemical; conditions: 0.5 h
Summary of the method: (§1)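 Sample (120 μL, 10−100 μg/mL) mixed with 30 μL of 0.75 mM DPPH in methanol, shaken in the dark at room temperature for 30 min, absorbance read at 517 nm on a plate reader. Methanol negative control, α-tocopherol (10−40 μg/mL) positive control. ED50 taken as concentration scavenging 50% of DPPH radicals.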

RAW264.7 [2] = assay: Anti-inflammatory activity in mouse RAW264.7 cells assessed as inhibition of LPS-induced nitric oxide production at 20 ug/ml incubated for 24 hrs by Griess reagent based assay; assay type: functional, cell-based
Summary of the method: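 RAW 264.7 macrophages grown in DMEM with 5% heat-inactivated fetal calf serum at 37 °C, 5% CO2. Cells seeded at 2 × 10^5/well, treated with compound (DMSO stock diluted in PBS) together with LPS 1000 ng/mL for 24 h. Medium nitrite read with Griess reagent at 550 nm against NaNO2 standard curve; LPS-only NO set as 100%; triplicate; quercetin positive control.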

[3] = Antioxidant activity assessed as DPPH free radical scavenging activity incubated for 30 mins by ELISA method; assay type: physicochemical; conditions: 0.5 h; read-out: ED50 (the source's name); summary of the method: as §1
RAW264.7 [4] = assay: Anti-inflammatory activity in mouse RAW264.7 cells assessed as inhibition of LPS-induced nitric oxide production incubated for 24 hrs by Griess reagent based assay; assay type: functional, cell-based; conditions: RAW264.7, 24 h
Summary of the method: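 RAW 264.7 macrophages grown in DMEM with 5% heat-inactivated FCS at 37 °C, 5% CO2; plated at 2 × 10^5 cells/well and stimulated with LPS (1000 ng/mL) concurrently with test agents (DMSO stocks diluted in PBS) for 24 h. Nitrite in medium measured with Griess reagent at 550 nm against NaNO2 standard curve; LPS-only set as 100%; triplicates; IC50 reported.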

Structure (SMILES): O=C(/C=C/c1ccc(O)cc1)OC[C@H]1O[C@@H](Oc2cc(/C=C/C(=O)O[C@@H]3O[C@H](CO)[C@@H](O)[C@H](O)[C@H]3O)ccc2O)[C@H](O)[C@@H](O)[C@@H]1O
Activity [1]: 32.2% | inhibition (RAW264.7 [2]): inactive

Structure (SMILES): O=C(/C=C/c1ccc(O)c(O)c1)O[C@@H]1O[C@H](CO)[C@@H](O)[C@H](O)[C@H]1O
Activity [1]: 99.3% | inhibition (RAW264.7 [2]): inactive | EC50 [3]: 29.1 µM

Structure (SMILES): O=C(O)/C=C/c1ccc(O[C@@H]2O[C@H](CO)[C@@H](O)[C@H](O)[C@H]2O)c(O)c1
Activity [1]: 91.2% | inhibition (RAW264.7 [2]): inactive | EC50 [3]: 175 µM

Structure (SMILES): O=C(/C=C/c1ccc(O)c(O)c1)OC[C@H]1OC(O)[C@H](O)[C@@H](O)[C@@H]1O (some centres undefined)
Activity [1]: 9.8% | inhibition (RAW264.7 [2]): inactive

Structure (SMILES): Cc1c(C)c2c(c(C)c1O)CCC(C)(CCCC(C)CCCC(C)CCCC(C)C)O2 (racemic) [alpha-TOCHOPHEROL]
EC50 [3]: 27.8 µM

Structure (SMILES): O=C(/C=C/c1ccc(O)cc1)OC[C@H]1OC(O)[C@H](O)[C@@H](O)[C@@H]1O (some centres undefined)
Activity [1]: 5% | inhibition (RAW264.7 [2]): inactive

Structure (SMILES): O=c1c(O)c(-c2ccc(O)c(O)c2)oc2cc(O)cc(O)c12 [QUERCETIN]
IC50 (RAW264.7 [4]): 1.8 µM

Further lines, with some results ahead:

Activity [1]: 99% | IC50 (RAW264.7 [4]): 14.9 µM | EC50 [3]: 13 µM
Structure (SMILES): O=C(/C=C/c1ccc(O)c(O)c1)OC[C@H]1O[C@@H](Oc2cc(/C=C/c3ccc(O)c(O)c3)oc(=O)c2)[C@H](O)[C@@H](O)[C@@H]1O

Activity [1]: 99.4% | EC50 [3]: 39.9 µM
Structure (SMILES): O=C(/C=C/c1ccc(O)c(O)c1)OC[C@H]1O[C@@H](Oc2cc(/C=C/C(=O)O[C@@H]3O[C@H](CO)[C@@H](O)[C@H](O)[C@H]3O)ccc2O)[C@H](O)[C@@H](O)[C@@H]1O
inhibition (RAW264.7 [2]): inactive

Activity [1]: 98.8% | EC50 [3]: 17 µM
Structure (SMILES): O=C(/C=C/c1ccc(O[C@@H]2O[C@H](COC(=O)/C=C/c3ccc(O)c(O)c3)[C@@H](O)[C@H](O)[C@H]2O)c(O)c1)OC[C@H]1O[C@@H](Oc2cc(/C=C/c3ccc(O)c(O)c3)oc(=O)c2)[C@H](O)[C@@H](O)[C@@H]1O
inhibition (RAW264.7 [2]): inactive

Activity [1]: 74.8% | EC50 [3]: 87 µM
Structure (SMILES): COc1cc(/C=C/C(=O)OC[C@H]2O[C@@H](Oc3ccc(/C=C/C(=O)O[C@@H]4O[C@H](CO)[C@@H](O)[C@H](O)[C@H]4O)cc3O)[C@H](O)[C@@H](O)[C@@H]2O)ccc1O
inhibition (RAW264.7 [2]): inactive

Activity [1]: 7.8%
Structure (SMILES): O=C(/C=C/c1ccc(O)cc1)OC[C@H]1O[C@@H](Oc2ccc(/C=C/C(=O)O[C@@H]3O[C@H](CO)[C@@H](O)[C@H](O)[C@H]3O)cc2O)[C@H](O)[C@@H](O)[C@@H]1O
inhibition (RAW264.7 [2]): inactive

Activity [1]: 99.8% | EC50 [3]: 13.3 µM
Structure (SMILES): O=C(/C=C/c1ccc(O)c(O)c1)OC[C@H]1O[C@@H](Oc2ccc(/C=C/C(=O)O[C@@H]3O[C@H](CO)[C@@H](O)[C@H](O)[C@H]3O)cc2O)[C@H](O)[C@@H](O)[C@@H]1O
inhibition (RAW264.7 [2]): inactive

Activity [1]: 99.7% | EC50 [3]: 47 µM
Structure (SMILES): O=C(/C=C/c1ccc(O)c(O)c1)OC[C@H]1O[C@@H](Oc2ccc(/C=C/C(=O)O[C@@H]3O[C@H](CO)[C@@H](O)[C@H](O)[C@H]3O)cc2)[C@H](O)[C@@H](O)[C@@H]1O
inhibition (RAW264.7 [2]): inactive
